Measurements of several laboratories.
Lines come from different studies, so protocols differ.
USP51: Ubiquitin carboxyl-terminal hydrolase 51 (USP51, Homo sapiens, UniProt Q70EK9)
DRD3: D(3) dopamine receptor (DRD3, Homo sapiens, UniProt P35462)
SLC6A3: Sodium-dependent dopamine transporter (SLC6A3, Homo sapiens, UniProt Q01959)
CA12: Carbonic anhydrase 12 (CA12, Homo sapiens, UniProt O43570)

CCCC(=O)O
inhibition (USP51; enzyme activity, inhibitor; 5 µM): 30%

O=C1C2CCCN2C(=O)N1CCCCN1CCN(c2ccccc2)CC1 (stereo not drawn)
inhibition (DRD3; enzyme activity, inhibitor; 10 µM): 33.5%

Clc1ccc(C(c2ccc(Cl)cc2)c2nnnn2CCCN2CCC(Cc3ccccc3)CC2)cc1
inhibition (SLC6A3; transporter uptake, inhibitor; HEK293; 1 µM): 90.8%

CCOC(=O)C1CSc2[nH]c(=O)sc2C1c1cn(-c2ccccc2)nc1-c1ccc(OC)cc1 (stereo not drawn)
inhibition (CA12; enzyme activity, inhibitor, absorbance; 10 nM): 17.1%

c1ccc(C2CCN(CCCCn3nnnc3C(c3ccccc3)c3ccccc3)CC2)cc1
inhibition (SLC6A3; transporter uptake, inhibitor; HEK293; 1 µM): 93.9%

N#CC1CSc2[nH]c(=O)sc2C1c1cn(-c2ccccc2)nc1-c1ccc(Br)cc1 (stereo not drawn)
inhibition (CA12; enzyme activity, inhibitor, absorbance; 1 µM): 61.5%

CCc1ccc(N2CCN(CC(O)COc3ccc(C(C)=O)cc3OC)CC2)cc1 (stereo not drawn)
inhibition (DRD3; enzyme activity, inhibitor; 10 µM): 2.9%

Clc1ccc(C(c2ccccc2)c2nnnn2CCCN2CCC(Cc3ccccc3)CC2)cc1 (stereo not drawn)
inhibition (SLC6A3; transporter uptake, inhibitor; HEK293; 1 µM): 93.8%

COc1ccc(-c2cc(=O)c3c(O)cc(O[C@@H]4O[C@H](CO[C@@H]5O[C@@H](C)[C@H](O)[C@@H](O)[C@H]5O)[C@@H](O)[C@H](O)[C@H]4O)cc3o2)cc1O
inhibition (USP51; enzyme activity, inhibitor; 5 µM): 0%

O=C(Nc1ccc(S(=O)(=O)N2CCC(Cl)CC2)cc1)c1ccc([N+](=O)[O-])o1
inhibition (Sodium- and chloride-dependent GABA transporter 1 (Slc6a1, Rattus norvegicus, UniProt P23978); ligand displacement, radioligand; 10 µM): 17%

CCOC(=O)C1CSc2[nH]c(=O)sc2C1c1cn(-c2ccccc2)nc1-c1ccc(C)cc1 (stereo not drawn)
inhibition (CA12; enzyme activity, inhibitor, absorbance; 10 µM): 83.1%

COc1cc(C=O)ccc1O
inhibition (USP51; enzyme activity, inhibitor; 5 µM): 50%

CCN(CC)CCNC(=O)c1c(C)[nH]c(/C=C2\C(=O)Nc3ccc(F)cc32)c1C
inhibition (Tyrosine-protein kinase Lyn (Lyn, Mus musculus, UniProt P25911); enzyme activity, inhibitor; 0.3 µM): 40%

COc1cc(CNCCc2c[nH]c3ccccc23)cc(Cl)c1OCC(N)=O
inhibition (DRD3; enzyme activity, inhibitor; 10 µM): 39.6%

N[C@@H](CSSC[C@H](N)C(=O)O)C(=O)O
inhibition (USP51; enzyme activity, inhibitor; 5 µM): 24%

Cc1c(Cl)cccc1-c1ccc(CNCC(O)c2ccccc2)o1 (stereo not drawn)
inhibition (DRD3; enzyme activity, inhibitor; 10 µM): 21.5%

O=c1cc(-c2ccccc2)oc2cc(O)c(O)c(O)c12
inhibition (USP51; enzyme activity, inhibitor; 5 µM): 95%

CC(=O)Nc1ccc(N2C(=O)CC(NCCc3ccccc3)C2=O)cc1 (stereo not drawn)
inhibition (DRD3; enzyme activity, inhibitor; 10 µM): 5.54%

O=c1c(O[C@@H]2O[C@H](CO)[C@H](O)[C@H](O)[C@H]2O)c(-c2ccc(O)c(O)c2)oc2cc(O)cc(O)c12
inhibition (USP51; enzyme activity, inhibitor; 5 µM): 54%

CCOC(=O)C1CSc2[nH]c(=O)sc2C1c1cn(-c2ccccc2)nc1-c1ccc(Br)cc1 (stereo not drawn)
inhibition (CA12; enzyme activity, inhibitor, absorbance; 100 µM): 92.1%

O=C(NCCN1CCN(C(=O)c2ccccc2)CC1)C(=O)Nc1ccccc1
inhibition (DRD3; enzyme activity, inhibitor; 10 µM): -26.2%
